Test [1] in a line: reducers of endogenous Her2 protein level, primary screen, SKBR3 breast tumor cells, AlphaScreen, ATP viability (AID 461).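 For Her2 level: lower value means less Her2 protein in the cells.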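 For viability: percent of carrier control wells set as 100% viability.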 Conditions: 18-24 h, measured here: SKBR3 viability, ATP luminescence, at 10 µM. For orientation: Bead proximity is the source of the signal in Alpha formats.
The target in test [2] is Receptor tyrosine-protein kinase erbB-2 (Homo sapiens) (UniProt P04626). The test is described as above. Conditions: 18-24 h, at 10 µM, stronger effect = lower value.
Sequence of Receptor tyrosine-protein kinase erbB-2 (Homo sapiens) (P04626 whole entry, looked up): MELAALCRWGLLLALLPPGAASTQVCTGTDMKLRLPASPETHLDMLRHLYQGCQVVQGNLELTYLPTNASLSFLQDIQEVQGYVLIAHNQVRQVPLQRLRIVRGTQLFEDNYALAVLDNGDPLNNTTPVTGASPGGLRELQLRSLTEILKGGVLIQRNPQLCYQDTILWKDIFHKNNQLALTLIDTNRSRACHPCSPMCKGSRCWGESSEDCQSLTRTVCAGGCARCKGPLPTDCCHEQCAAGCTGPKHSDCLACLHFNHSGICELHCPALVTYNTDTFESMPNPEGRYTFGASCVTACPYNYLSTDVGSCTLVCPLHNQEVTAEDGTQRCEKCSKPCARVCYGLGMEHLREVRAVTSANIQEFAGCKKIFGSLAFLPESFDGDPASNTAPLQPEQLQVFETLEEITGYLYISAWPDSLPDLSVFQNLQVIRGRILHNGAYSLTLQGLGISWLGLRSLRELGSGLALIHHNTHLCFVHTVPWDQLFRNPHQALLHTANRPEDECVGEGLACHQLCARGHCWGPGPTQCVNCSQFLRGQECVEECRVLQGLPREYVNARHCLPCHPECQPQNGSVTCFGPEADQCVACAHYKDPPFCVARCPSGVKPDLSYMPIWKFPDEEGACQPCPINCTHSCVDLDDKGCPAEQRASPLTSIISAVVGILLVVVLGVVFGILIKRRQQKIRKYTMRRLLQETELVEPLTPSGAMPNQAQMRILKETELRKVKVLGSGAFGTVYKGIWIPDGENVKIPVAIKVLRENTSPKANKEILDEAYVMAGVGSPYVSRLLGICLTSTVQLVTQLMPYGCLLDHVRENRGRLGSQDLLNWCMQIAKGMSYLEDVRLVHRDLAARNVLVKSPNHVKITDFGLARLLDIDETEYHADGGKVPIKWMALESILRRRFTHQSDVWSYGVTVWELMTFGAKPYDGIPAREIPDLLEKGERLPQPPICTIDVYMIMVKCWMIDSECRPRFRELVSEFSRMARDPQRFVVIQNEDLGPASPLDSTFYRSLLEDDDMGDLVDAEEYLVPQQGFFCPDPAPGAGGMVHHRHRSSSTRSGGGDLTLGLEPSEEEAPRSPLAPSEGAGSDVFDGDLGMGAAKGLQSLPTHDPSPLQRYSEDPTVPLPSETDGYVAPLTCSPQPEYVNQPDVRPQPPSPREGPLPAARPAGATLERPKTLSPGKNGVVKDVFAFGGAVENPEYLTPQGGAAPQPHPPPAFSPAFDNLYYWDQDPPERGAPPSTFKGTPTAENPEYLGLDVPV
Test [3] is described as follows: SK-BR-3 cell growth inhibitors, pilot screen, 24 h, human (AID 572;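 active = viability at or below 10% of carrier control in both of two separate runs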;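 note: compound exposure lasted between 18 and 24 h rather than exactly 24 h; 100% = carrier-treated control wells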). The settings on record: SK-BR-3 viability, CellTiter-Glo luminescence, at 10 µM, stronger effect = lower value. (In ATP-based viability assays light output follows the ATP content of the culture.)
The nature of test [4]: HUVEC growth inhibition – cell-based, human, primary screen (AID 575;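 active = viability at or below 30% in both replicate assays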;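 note: 100% = median of untreated cell wells with 0.1% DMSO on each plate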). Conditions: HUVEC proliferation, CellTiter-Glo luminescence, 72 h; at 10 µM; stronger effect = lower value. The method in brief:
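material = primary HUVEC, no more than 12 passages | input = 1250 cells per well | controls = vehicle and MePR control wells | measured by = CTG luminescence | times = 72 h compound incubation | format = collagen-coated 384-well format | read-out = % viability vs DMSO wells | doses = single 10 µM dose, 0.1% DMSO, from 5x medium stock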

Test [5] can be described thus: growth inhibitors of H69AR lung tumor, primary screen, human, duplicate replicates (AID 580;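 active = viability at or under a set limit in both replicates, limit being median viability minus 3 SD, cut at about 48% in these data, passing the limit was not always enough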;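 note: 100% = mean luminescence of untreated wells and 0% = no signal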). The settings on record: H69AR lung tumor cells viability, ATP luminescence, 72 h; at 10 µM; stronger effect = lower value.
The nature of test [6]: reversal of MRP1-mediated doxorubicin resistance, pilot screen, H69AR cells, doxorubicin co-treatment (AID 601;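 active = viability loss from added drug above about 55%, and viability with drug at most 40%, in both replicates, limit read from the data, passing the limit was not always enough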). Conditions: CellTiter-Glo, 72 h, at 10 µM; for differential viability (reversal): stronger effect = higher value.
Test [7] is described as follows: 384-well plate pilot, post-Golgi transport modulator project, inhibition of yeast transport mutant growth (AID 636; in the data active = inhibition above about 31%). The settings on record: absorbance 615 nm, about 18 h, stronger effect = higher value.
Test [8] is described as follows: growth suppression of yeast trafficking mutant, preliminary HTS, modulators of trafficking downstream of Golgi apparatus project, 1536-format plate, OD 615 nm (AID 637; in the data active = inhibition above about 30%). The settings on record: yeast transport mutant growth, absorbance 615 nm, 18 h; stronger effect = higher value.
Where [9] appears, read: H69AR cells + 2 uM doxorubicin, measured here: viability with 2 uM doxorubicin, stronger effect = lower value.
Where [10] appears, read: H69AR cells, compound alone cytotoxicity.

Experimental findings from PubChem BioAssay are described below.

Activity calls are given as the source filed them.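 Rule for the calls, unless noted: active = Her2 level under about 52% in both replicate screens, with viability over 70% of control (limit read from the data); inconclusive = Her2 under the limit in one screen only, or viability under 70%; inactive = Her2 level above the set limit.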

By viability is commonly meant a read-out of living cells in per cent, often relative to untreated cells. One may read the inhibition as the change of the read-out against control, counted positive when it falls. Turning to `Cc1ccc(C)c(N2CCN(Cc3nnnn3C3CCCCC3)CC2)c1`, the viability was 94% in test [1]; 94% (inactive) in test [3]; 78.1% (inactive) in test [4]; 71% (inactive) in test [5]; 80% in test [6] (setting [9]); 71% in test [6] (setting [10]). The Her2 level in test [2] is 91% (inactive). In addition, the differential viability (reversal) in test [6] (H69AR cells + 2 uM doxorubicin) was -9.05% (inactive). Moreover, the inhibition in test [7] is -3.25% (inactive); in test [8] it was 3.49% (inactive).
For the compound `Cc1nc(C)c(C(=O)Nc2ccc(Oc3ccccc3)cc2)o1`, the viability in test [1] was 94.5%; in test [3], 94.5% (inactive); in test [4], 66.4% (inactive); in test [5], 103% (inactive); in test [6] (setting [9]), 79.4%; in test [6] (setting [10]) it was 103%. For the same compound, in test [2], the Her2 level was 82% (inactive). For the same compound, in test [6] (H69AR cells + 2 uM doxorubicin), the differential viability (reversal) was 23.8% (inactive). Moreover, the inhibition in test [7] was -6.35% (inactive); in test [8], -6.5% (inactive).
In the case of `Cc1sc2nc(SCC(=O)Nc3c(C)n(C)n(-c4ccccc4)c3=O)n(C)c(=O)c2c1C`, the viability in test [1] is 102%; in test [3] it was 102% (inactive); in test [4] it was 95.4% (inactive); in test [5], 97.3% (inactive); in test [6] (setting [9]), 96.2%; in test [6] (setting [10]), 97.3%. The Her2 level in test [2] was 95.5% (inactive). In addition, the differential viability (reversal) in test [6] (H69AR cells + 2 uM doxorubicin) is 1.12% (inactive). Moreover, the inhibition in test [7] is 0% (inactive); in test [8], 1.15% (inactive).
For `CC(C)Cc1n[nH]c(=O)[nH]1`, the viability was 118% in test [1]; 118% (inactive) in test [3]; 93.9% (inactive) in test [4]; 98.4% (inactive) in test [5]; 88.7% in test [6] (setting [9]); 98.4% in test [6] (setting [10]). Moreover, the Her2 level in test [2] is 115% (inactive). The differential viability (reversal) in test [6] (H69AR cells + 2 uM doxorubicin) is 9.75% (inactive). Moreover, the results for the inhibition in test [7] and in test [8] were -6.93% (inactive) and -9.84% (inactive), respectively.
As to `CCCCc1nc2n[nH]c(N)c2c2c1CCCC2`, the viability is 138% in test [1]; 138% (inactive) in test [3]; 59.9% (inactive) in test [4]; 92.3% (inactive) in test [5]; 85.6% in test [6] (setting [9]); 92.3% in test [6] (setting [10]). Besides, the Her2 level in test [2] was 96% (inactive). Moreover, in test [6] (H69AR cells + 2 uM doxorubicin), the differential viability (reversal) was 6.68% (inactive). Moreover, the inhibition in test [7] is -5.47% (inactive); in test [8], -0.82% (inactive).
In the case of `CCCCOc1ccc(-c2ncc(C(=O)OCC)c(N)n2)cc1`, the viability in test [1] was 89.5%; in test [3] it was 89.5% (inactive); in test [4] it was 103% (inactive); in test [5] it was 90% (inactive); in test [6] (setting [9]) it was 81.5%; in test [6] (setting [10]) it was 90%. Moreover, the Her2 level in test [2] was 88% (inactive). Moreover, the differential viability (reversal) in test [6] (H69AR cells + 2 uM doxorubicin) is 8.43% (inactive). The inhibition was -6.8% (inactive) in test [7] and -6.03% (inactive) in test [8].
In the case of `CCNC(=O)C1CC(=O)N(Cc2ccc3c(c2)OCO3)C(=Nc2ccc(OCC)cc2)S1` (stereo not given), the viability in test [1] is 94.5%; in test [3] it was 94.5% (inactive); in test [4] it was 48.6% (inactive); in test [5], 66.1% (inactive); in test [6] (setting [9]), 63.1%; in test [6] (setting [10]), 66.1%. Moreover, in test [2], the Her2 level was 76% (inactive). In test [6] (H69AR cells + 2 uM doxorubicin), the differential viability (reversal) was 2.95% (inactive). Further, the inhibition was -2.11% (inactive) in test [7] and 6.89% (inactive) in test [8].
For the compound `COc1cccc(-n2c(CNc3ccc(F)cc3)nnc2SCC(N)=O)c1`, the viability in test [1] is 115%; in test [3], 115% (inactive); in test [4] it was 101% (inactive); in test [5] it was 90.4% (inactive); in test [6] (setting [9]), 81.6%; in test [6] (setting [10]), 90.4%. Also, the Her2 level in test [2] is 82.5% (inactive). For the same compound, the differential viability (reversal) in test [6] (H69AR cells + 2 uM doxorubicin) is 8.77% (inactive). For the same compound, the inhibition in test [7] was -4.67% (inactive); in test [8] it was 0.97% (inactive).
As for `COCCN1CN(S(=O)(=O)c2ccccc2)c2nc3ccccc3nc21`, the viability was 101% in test [1]; 101% (inactive) in test [3]; 109% (inactive) in test [4]; 98% (inactive) in test [5]; 101% in test [6] (setting [9]); 98% in test [6] (setting [10]). Moreover, the Her2 level in test [2] is 93.5% (inactive). Further, the differential viability (reversal) in test [6] (H69AR cells + 2 uM doxorubicin) is -2.97% (inactive). The figures for the inhibition in test [7] and in test [8] were -3.95% (inactive) and 13.6% (inactive), respectively.
`CC(CCc1ccccc1)NC(=O)c1ccc(Br)o1` (stereo not given): the viability in test [1] is 110%; in test [3], 110% (inactive); in test [4] it was 88.5% (inactive); in test [5] it was 93.5% (inactive); in test [6] (setting [9]) it was 84%; in test [6] (setting [10]), 93.5%. The Her2 level in test [2] was 86% (inactive). Further, the differential viability (reversal) in test [6] (H69AR cells + 2 uM doxorubicin) was 9.45% (inactive). Further, the inhibition in test [7] was -4.93% (inactive); in test [8], 0.63% (inactive).
`C=CCN(CC=C)C(=O)CN1C(=O)c2ccccc2C1=O`: the viability is 125% in test [1]; 125% (inactive) in test [3]; 97.5% (inactive) in test [4]; 92.2% (inactive) in test [5]; 92.1% in test [6] (setting [9]); 92.2% in test [6] (setting [10]). Besides, in test [2], the Her2 level is 89.5% (inactive). The differential viability (reversal) in test [6] (H69AR cells + 2 uM doxorubicin) is 0.065% (inactive). The inhibition in test [7] was 0% (inactive); in test [8] it was 1.13% (inactive).
With `COc1cc(Nc2cc(C)nc3ncnn23)cc(OC)c1OC`, the viability in test [1] was 102%; in test [3], 102% (inactive); in test [4] it was 98.2% (inactive); in test [5], 100% (inactive); in test [6] (setting [9]), 79.3%; in test [6] (setting [10]) it was 100%. For the same compound, the Her2 level in test [2] is 98.5% (inactive). Besides, in test [6] (H69AR cells + 2 uM doxorubicin), the differential viability (reversal) is 21% (inactive). Besides, the inhibition was 1.6% (inactive) in test [7] and -3.11% (inactive) in test [8].
Turning to `Cc1nc2c(c(=O)n1CC1CCCO1)c1nc3ccccc3nc1n2CC(C)C` (stereo not given), the viability is 96.5% in test [1]; 96.5% (inactive) in test [3]; 104% (inactive) in test [4]; 84.2% (inactive) in test [5]; 94.1% in test [6] (setting [9]); 84.2% in test [6] (setting [10]). In test [2], the Her2 level is 89.5% (inactive). For the same compound, in test [6] (H69AR cells + 2 uM doxorubicin), the differential viability (reversal) is -9.93% (inactive). Moreover, the inhibition was 2.63% (inactive) in test [7] and 0.81% (inactive) in test [8].
In the case of `CCOC(=O)CSc1nnc(CNC(=O)c2cccs2)n1-c1cc(OC)ccc1OC`, the viability was 96.5% in test [1]; 96.5% (inactive) in test [3]; 113% (inactive) in test [4]; 99.3% (inactive) in test [5]; 88.3% in test [6] (setting [9]); 99.3% in test [6] (setting [10]). Moreover, the Her2 level in test [2] is 94% (inactive). In addition, the differential viability (reversal) in test [6] (H69AR cells + 2 uM doxorubicin) was 11.1% (inactive). Moreover, the results for the inhibition in test [7] and in test [8] were -6.32% (inactive) and -0.55% (inactive), respectively.
`CCOC(=O)c1cccc(NC(=O)C2CCN(S(=O)(=O)c3cccs3)CC2)c1`: the viability in test [1] is 75.5%; in test [3] it was 75.5% (inactive); in test [4], 60.7% (inactive); in test [5] it was 65% (inactive); in test [6] (setting [9]), 72.9%; in test [6] (setting [10]), 65%. Besides, the Her2 level in test [2] is 96% (inactive). For the same compound, the differential viability (reversal) in test [6] (H69AR cells + 2 uM doxorubicin) is -7.91% (inactive). The inhibition in test [7] was -5.58% (inactive); in test [8] it was -3.81% (inactive).
For `CC1=C(C(=O)OC(C)C)C(C2CC=CCC2)NC(=O)N1` (stereo not given), the viability is 95.5% in test [1]; 95.5% (inactive) in test [3]; 98.5% (inactive) in test [4]; 87.3% (inactive) in test [5]; 88.7% in test [6] (setting [9]); 87.3% in test [6] (setting [10]). Moreover, the Her2 level in test [2] is 113% (inactive). Also, the differential viability (reversal) in test [6] (H69AR cells + 2 uM doxorubicin) is -1.42% (inactive). Moreover, the inhibition is 0.77% (inactive) in test [7] and -10.7% (inactive) in test [8].
